“And” between values parts separate entries of the source, which are not always exact repeats. Identical values can stand only once.
Tests used:
Fibroblast = assay: Multiplex assay against human fibroblast; assay type: toxicity, cell-based
Outline: (§1)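 Live cells were stained at seeding with Hoechst33342, BioTracker Green Microtubule Cytoskeleton Dye, MitoTracker Red and Annexin V Alexa Fluor 680. Following compound addition, they were imaged on a CQ1 microscope at 37°C and 5% CO2 and gated by CellPathfinder machine learning into Hoechst high-intensity objects or normal cells, with normal cells split into healthy, pyknosed or fragmented nuclei and pyknosed cells into mitotic or apoptotic. Tubulin, mitochondrial-mass and membrane-permeability phenotypes are per cents of healthy-nucleus cells.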

HEK-293T = assay: Multiplex assay against HEK293T; assay type: toxicity, cell-based; conditions: human; outline: as §1
[1] = 12 h, 1 µM, compound concentration 1 uM
[2] = 12 h, 10 µM, compound concentration 10 uM
[3] = 24 h, 1 µM, compound concentration 1 uM
[4] = 24 h, 10 µM, compound concentration 10 uM
[5] = 48 h, 1 µM, compound concentration 1 uM
[6] = 48 h, 10 µM, compound concentration 10 uM

Cc1ccc(/C(=C\CN2CCCC2)c2ccccn2)cc1 [TRIPROLIDINE]
Population Apoptotic (%) (Fibroblast; [1]): 52% and 41%
Population Fragmented Nuclei (%) (Fibroblast; [1]): 17% and 28%
Population Healthy Nuclei (%) (Fibroblast; [1]): 64% and 45%
Population Hoechst High Intensity Objects (%) (Fibroblast; [1]): 3% and 4%
Population Membrane Permeable-Phenotype (%) (Fibroblast; [1]): 0% and 1%
Population Mitochondria Different-Phenotype (%) (Fibroblast; [1]): 9%
Population Mitotic Cells (%) (Fibroblast; [1]): 47% and 58%
Population Normal (%) (Fibroblast; [1]): 96% and 95%
Population Pyknosed Nuclei (%) (Fibroblast; [1]): 18% and 25%
Population Tubulin-Different-Phenotype (%) (Fibroblast; [1]): 29% and 60%
Total Cell Count (Fibroblast; [1]): 119 and 127
Population Apoptotic (%) (Fibroblast; [2]): 57% and 50%
Population Fragmented Nuclei (%) (Fibroblast; [2]): 14% and 26%
Population Healthy Nuclei (%) (Fibroblast; [2]): 64% and 52%
Population Hoechst High Intensity Objects (%) (Fibroblast; [2]): 2%
Population Membrane Permeable-Phenotype (%) (Fibroblast; [2]): 0% and 9%
Population Mitochondria Different-Phenotype (%) (Fibroblast; [2]): 5% and 9%
Population Mitotic Cells (%) (Fibroblast; [2]): 42% and 50%
Population Normal (%) (Fibroblast; [2]): 97%
Population Pyknosed Nuclei (%) (Fibroblast; [2]): 20% and 21%
Population Tubulin-Different-Phenotype (%) (Fibroblast; [2]): 44% and 59%
Total Cell Count (Fibroblast; [2]): 139 and 141
Population Apoptotic (%) (Fibroblast; [3]): 43% and 46%
Population Fragmented Nuclei (%) (Fibroblast; [3]): 17% and 29%
Population Healthy Nuclei (%) (Fibroblast; [3]): 69% and 43%
Population Hoechst High Intensity Objects (%) (Fibroblast; [3]): 4% and 9%
Population Membrane Permeable-Phenotype (%) (Fibroblast; [3]): 1% and 6%
Population Mitochondria Different-Phenotype (%) (Fibroblast; [3]): 3% and 6%
Population Mitotic Cells (%) (Fibroblast; [3]): 56% and 53%
Population Normal (%) (Fibroblast; [3]): 95% and 90%
Population Pyknosed Nuclei (%) (Fibroblast; [3]): 13% and 27%
Population Tubulin-Different-Phenotype (%) (Fibroblast; [3]): 23% and 64%
Total Cell Count (Fibroblast; [3]): 128 and 121
Population Apoptotic (%) (Fibroblast; [4]): 47% and 58%
Population Fragmented Nuclei (%) (Fibroblast; [4]): 15% and 29%
Population Healthy Nuclei (%) (Fibroblast; [4]): 68% and 52%
Population Hoechst High Intensity Objects (%) (Fibroblast; [4]): 4% and 2%
Population Membrane Permeable-Phenotype (%) (Fibroblast; [4]): 0% and 6%
Population Mitochondria Different-Phenotype (%) (Fibroblast; [4]): 3% and 12%
Population Mitotic Cells (%) (Fibroblast; [4]): 52% and 41%
Population Normal (%) (Fibroblast; [4]): 95% and 97%
Population Pyknosed Nuclei (%) (Fibroblast; [4]): 15% and 17%
Population Tubulin-Different-Phenotype (%) (Fibroblast; [4]): 41% and 62%
Total Cell Count (Fibroblast; [4]): 142 and 141
Population Apoptotic (%) (Fibroblast; [5]): 54% and 52%
Population Fragmented Nuclei (%) (Fibroblast; [5]): 26% and 29%
Population Healthy Nuclei (%) (Fibroblast; [5]): 65% and 48%
Population Hoechst High Intensity Objects (%) (Fibroblast; [5]): 3% and 7%
Population Membrane Permeable-Phenotype (%) (Fibroblast; [5]): 1% and 7%
Population Mitochondria Different-Phenotype (%) (Fibroblast; [5]): 2% and 10%
Population Mitotic Cells (%) (Fibroblast; [5]): 45% and 48%
Population Normal (%) (Fibroblast; [5]): 96% and 92%
Population Pyknosed Nuclei (%) (Fibroblast; [5]): 8% and 21%
Population Tubulin-Different-Phenotype (%) (Fibroblast; [5]): 31% and 57%
Total Cell Count (Fibroblast; [5]): 135 and 124
Population Apoptotic (%) (Fibroblast; [6]): 38% and 42%
Population Fragmented Nuclei (%) (Fibroblast; [6]): 20% and 32%
Population Healthy Nuclei (%) (Fibroblast; [6]): 69% and 56%
Population Hoechst High Intensity Objects (%) (Fibroblast; [6]): 7% and 5%
Population Membrane Permeable-Phenotype (%) (Fibroblast; [6]): 1% and 5%
Population Mitochondria Different-Phenotype (%) (Fibroblast; [6]): 6% and 9%
Population Mitotic Cells (%) (Fibroblast; [6]): 61% and 57%
Population Normal (%) (Fibroblast; [6]): 92% and 94%
Population Pyknosed Nuclei (%) (Fibroblast; [6]): 9% and 10%
Population Tubulin-Different-Phenotype (%) (Fibroblast; [6]): 35% and 54%
Total Cell Count (Fibroblast; [6]): 142 and 140
Population Apoptotic (%) (HEK-293T; [1]): 34% and 50%
Population Fragmented Nuclei (%) (HEK-293T; [1]): 6% and 3%
Population Healthy Nuclei (%) (HEK-293T; [1]): 83% and 84%
Population Hoechst High Intensity Objects (%) (HEK-293T; [1]): 7% and 5%
Population Membrane Permeable-Phenotype (%) (HEK-293T; [1]): 0%
Population Mitochondria Different-Phenotype (%) (HEK-293T; [1]): 45% and 55%
Population Mitotic Cells (%) (HEK-293T; [1]): 65% and 50%
Population Normal (%) (HEK-293T; [1]): 92% and 94%
Population Pyknosed Nuclei (%) (HEK-293T; [1]): 9% and 11%
Population Tubulin-Different-Phenotype (%) (HEK-293T; [1]): 24% and 17%
Total Cell Count (HEK-293T; [1]): 424 and 446
Population Apoptotic (%) (HEK-293T; [2]): 44%
Population Fragmented Nuclei (%) (HEK-293T; [2]): 10% and 6%
Population Healthy Nuclei (%) (HEK-293T; [2]): 72% and 77%
Population Hoechst High Intensity Objects (%) (HEK-293T; [2]): 15% and 8%
Population Membrane Permeable-Phenotype (%) (HEK-293T; [2]): 0%
Population Mitochondria Different-Phenotype (%) (HEK-293T; [2]): 67% and 74%
Population Mitotic Cells (%) (HEK-293T; [2]): 56%
Population Normal (%) (HEK-293T; [2]): 84% and 91%
Population Pyknosed Nuclei (%) (HEK-293T; [2]): 16% and 15%
Population Tubulin-Different-Phenotype (%) (HEK-293T; [2]): 53% and 45%
Total Cell Count (HEK-293T; [2]): 368 and 344
Population Apoptotic (%) (HEK-293T; [3]): 30%
Population Fragmented Nuclei (%) (HEK-293T; [3]): 10% and 9%
Population Healthy Nuclei (%) (HEK-293T; [3]): 78% and 82%
Population Hoechst High Intensity Objects (%) (HEK-293T; [3]): 3% and 7%
Population Membrane Permeable-Phenotype (%) (HEK-293T; [3]): 0%
Population Mitochondria Different-Phenotype (%) (HEK-293T; [3]): 27% and 34%
Population Mitotic Cells (%) (HEK-293T; [3]): 70% and 69%
Population Normal (%) (HEK-293T; [3]): 96% and 92%
Population Pyknosed Nuclei (%) (HEK-293T; [3]): 10% and 7%
Population Tubulin-Different-Phenotype (%) (HEK-293T; [3]): 18% and 9%
Total Cell Count (HEK-293T; [3]): 574 and 541

— ChEMBL document CHEMBL5724801, “EUbOPEN Chemogenomics Library - Multiplex” (2024)
